Laboratory results reported in ChEMBL document CHEMBL1125166, “Kinetic and equilibrium binding studies of amsacrine-4-carboxamides: a class of asymmetrical DNA-intercalating agents which bind by threading through the DNA helix” (J Med Chem, 1990).
Values joined by “and” are separate entries in the source; they are usually repeats but may differ in a detail not shown here. Identical values can stand only once.

Columns and labels:
Nucleic Acid [1] = experiment: Time constant describing the association profile of calf thymus DNA-drug complexes in 0.1 SHE buffer at 20 degree C after 2 min; assay type: nucleic-acid assay
How it was run: (§1)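 Stopped-flow association to sonicated calf thymus DNA (~10^6 MW) in 0.1 SHE at 20 °C. Final DNA 200 μM base pairs and final drug 10 μM (ratio 0.05); D/P also varied to 0.10 and 0.20. Absorbance followed at the drug's visible maximum. Traces deconvoluted into exponentials by curve stripping; at least six runs analysed separately and averaged. Amplitudes given as % of summed amplitudes.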

Nucleic Acid [2] = experiment: (§2) Fraction of the observed equilibrium absorbance change accounted in the kinetic analysis on rates with DNA-ligand ratio.; assay type: functional; settings: Bos taurus
Nucleic Acid [3] = experiment: (§3) Fraction of the observed equilibrium absorbance change accounted in the kinetic analysis.; assay type: nucleic-acid assay
How it was run: (§4)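 SDS-induced dissociation by stopped flow. Drug–calf thymus DNA complex (400 μM base pairs, 20 μM drug, 0.1 SHE) mixed 1:1 with 20 mM SDS (monomer) at 20 °C. Finals: 200 μM DNA, 10 μM drug, 10 mM SDS; D/P also 0.2. Absorbance followed at the visible maximum. Time constants and % amplitudes obtained from exponential fitting. Fraction = resolved amplitude over equilibrium absorbance change on SDS addition.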

Nucleic Acid [4] = experiment: Free drug λmax in 0.1 SHE buffer at the concentration of 50 uM for equilibrium binding to calf thymus DNA
Nucleic Acid [5] = experiment: as §2; assay type: nucleic-acid assay; settings: Bos taurus
Nucleic Acid [6] = experiment: Time constant describing the association profile of calf thymus DNA-drug complexes in 0.1 SHE buffer at 20 degree C after 3 min; assay type: nucleic-acid assay; how it was run: as §1
Nucleic Acid [7] = experiment: Percentage of the sum of the amplitudes evaluated in the kinetic experiment on rates with DNA-ligand ratio.; assay type: functional; settings: Bos taurus; how it was run: as §1
Nucleic Acid [8] = experiment: Time constant describing the association profile of calf thymus DNA-drug complexes in 0.1 SHE buffer at 20 degree C after 1 min; assay type: nucleic-acid assay; how it was run: as §1
Nucleic Acid [9] = experiment: Free drug extinction coefficient in 0.1 SHE buffer at the concentration of 50 uM; 9.4 x 10 e-3 epcilonfor equilibrium binding to calf thymus DNA; settings: Bos taurus
Nucleic Acid [10] = experiment: as §3; assay type: functional; settings: Bos taurus; how it was run: as §4
Nucleic Acid [11] = experiment: Association constant for binding to poly(dA-dT) DNA in 0.01 SHE buffer, measured by ethidium displacement method; assay type: nucleic-acid assay
How it was run: (§5)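 Ethidium displacement in 0.01 SHE buffer with poly(dA-dT) or poly(dG-dC). Association constants corrected for quenching.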

Nucleic Acid [12] = experiment: Association constant for binding to poly(dG-dC) DNA in 0.01 SHE buffer, measured by ethidium displacement method; assay type: nucleic-acid assay; how it was run: as §5
Nucleic Acid [13] = experiment: Association constant for binding to poly(dG-dC) DNA in 0.01 SHE buffer, measured by ethidium displacement method for equilibrium binding to calf thymus DNA; assay type: nucleic-acid assay
Nucleic Acid [14] = experiment: (§6) Time constant describing the dissociation profile of calf thymus DNA-drug complexes in 0.1 SHE buffer at 20 degree C; assay type: nucleic-acid assay; how it was run: as §4
Nucleic Acid [15] = experiment: Association constant for binding to poly(dA-dT) DNA in 0.01 SHE buffer, measured by ethidium displacement method for equilibrium binding to calf thymus DNA; assay type: nucleic-acid assay
Nucleic Acid [16] = experiment: Time constant describing the dissociation profile of calf thymus DNA-drug complexes in 0.1 SHE buffer at 20 degree C.; assay type: nucleic-acid assay; how it was run: as §4
Nucleic Acid [17] = experiment: Percentage of the sum of the amplitudes evaluated in the kinetic experiment.; assay type: functional; settings: Bos taurus; how it was run: as §4
Nucleic Acid [18] = experiment: (§7) Fraction of the observed equilibrium absorbance change accounted in the kinetic analysis off rates with DNA-ligand ratio.; assay type: nucleic-acid assay; settings: Bos taurus; how it was run: as §4
Nucleic Acid [19] = experiment: Percentage of the sum of the amplitudes evaluated in the kinetic experiment for binding of compound to a calf thymus DNA; settings: Bos taurus
Nucleic Acid [20] = experiment: as §7; assay type: functional; settings: Bos taurus; how it was run: as §4
Nucleic Acid [21] = experiment: Time constant describing the dissociation profile was studied for binding of compound to a poly(dA-dT) DNA; assay type: nucleic-acid assay
Nucleic Acid [22] = experiment: Fraction of the observed equilibrium absorbance change accounted in the kinetic analysis or binding of compound to a CT-DNA; assay type: functional; settings: Bos taurus; how it was run: as §4
Nucleic Acid [23] = experiment: Fraction of the observed equilibrium absorbance change accounted in the kinetic analysis or binding of compound to a (dG-dC)-DNA; assay type: nucleic-acid assay; settings: Bos taurus
Nucleic Acid [24] = experiment: Time constant describing the association profile was studied for variation on rates with DNA-ligand ratio.; assay type: nucleic-acid assay; how it was run: as §1
Nucleic Acid [25] = experiment: Time constant describing the association profile was studied for binding of compound to a (dA-dT)DNA; assay type: nucleic-acid assay
Nucleic Acid [26] = experiment: Percentage of the sum of the amplitudes evaluated in the kinetic experiment for binding of compound to a CT-DNA; assay type: nucleic-acid assay; settings: Bos taurus; how it was run: as §4
Nucleic Acid [27] = experiment: Fraction of the observed equilibrium absorbance change accounted in the kinetic analysis or binding of compound to a (dA-dT)-DNA; assay type: functional; settings: Bos taurus
Nucleic Acid [28] = experiment: Time constant describing the dissociation profile was studied for binding of compound to a poly(dG-dC) DNA; assay type: nucleic-acid assay
Nucleic Acid [29] = experiment: Percentage of the sum of the amplitudes evaluated in the kinetic experiment for binding of compound to a (dI-dC)DNA; assay type: functional; settings: Bos taurus
Nucleic Acid [30] = experiment: Time constant describing the dissociation profile was studied for binding of compound to a (dA-dT)DNA; assay type: nucleic-acid assay
Nucleic Acid [31] = experiment: Time constant describing the association profile was studied for binding of compound to a poly(dA-dT) DNA; assay type: nucleic-acid assay
[32] = Fraction of the observed equilibrium absorbance change accounted in the kinetic analysis; how it was run: as §4
Nucleic Acid [33] = experiment: Percentage of the sum of the amplitudes evaluated in the kinetic experiment; assay type: nucleic-acid assay; settings: Bos taurus
Nucleic Acid [34] = experiment: Percentage of the sum of the amplitudes in the kinetic experiment.; assay type: nucleic-acid assay; settings: Bos taurus
Nucleic Acid [35] = experiment: as §6; assay type: nucleic-acid assay; remark: listed apart in the source
How it was run: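 Stopped-flow absorbance at 20 °C, read at the visible absorption maxima. The complex was 400 μM sonicated calf thymus DNA (nucleotide pairs) with 20 μM drug in 0.1 SHE, mixed with an equal volume of 20 mM SDS (monomer) in the same buffer. Final: 200 μM DNA bp, 10 μM drug, 10 mM SDS (1 drug : 20 bp). Exponential decay time constants were resolved.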

Row | Structure (SMILES) | Time constant (Nucleic Acid [1]) | λmax (nm) (Nucleic Acid [4]) | Time constant (Nucleic Acid [6]) | Time constant (Nucleic Acid [8]) | ε (×10^-3) (Nucleic Acid [9]) | k0 (Nucleic Acid [11]) | k0 (Nucleic Acid [12]) | Activity (Nucleic Acid [3]; Bos taurus) | also measured
1 | CN(C)CCNC(=O)c1cccc2c(N)c3ccccc3nc12 | – | 407 | – | – | 9.4 | – | – | – | T2 (Nucleic Acid [1]): 19 ms; k0 (Nucleic Acid [13]): 5e+07 M⁻¹; T1 (Nucleic Acid [8]): 4 ms; T1 (Nucleic Acid [14]): 6 ms; T2 (Nucleic Acid [14]): 28 ms; T3 (Nucleic Acid [14]): 86 ms; T4 (Nucleic Acid [14]): 428 ms; k0 (Nucleic Acid [15]): 2.24e+07 M⁻¹
2 | COc1cc(NS(C)(=O)=O)ccc1Nc1c2ccccc2nc2c(C(=O)NCCN(C)C)cccc12 | 24 ms | 442 | 110 ms | 5 ms | 12.9 | 2.45e+07 M⁻¹ | 6.6e+07 M⁻¹ | 62 | Activity (Nucleic Acid [18]): 95; Activity (Nucleic Acid [2]): 72; Relative amplitude (Nucleic Acid [19]): 64%; Activity (Nucleic Acid [20]): 97; Activity (Nucleic Acid [5]): 62 and 60; Time constant (Nucleic Acid [21]): 38 ms; Activity (Nucleic Acid [22]): 62 and 97; Activity (Nucleic Acid [23]): 76 and 99; Time constant (Nucleic Acid [24]): 5 ms; Time constant (Nucleic Acid [25]): 3 ms; Relative amplitude (Nucleic Acid [26]): 41%; Activity (Nucleic Acid [27]): 25 and 70; Time constant (Nucleic Acid [28]): 1640 ms and 3500 ms; Relative amplitude (Nucleic Acid [29]): 78%; Time constant (Nucleic Acid [30]): 7 ms; Time constant (Nucleic Acid [31]): 16 ms; Activity (Nucleic Acid [10]): 97
3 | Nc1c2ccccc2nc2ccccc12 | – | 399 | – | – | 10.1 | – | – | – | Activity [32]: 50; k0 (Nucleic Acid [13]): 1.4e+06 M⁻¹; T1 (Nucleic Acid [14]): 3 ms; T2 (Nucleic Acid [14]): 15 ms; k0 (Nucleic Acid [15]): 1.2e+06 M⁻¹; Relative amplitude (Nucleic Acid [33]): 15% and 12%
4 | COc1cc(NS(C)(=O)=O)ccc1Nc1c2ccccc2nc2ccccc12 | – | 434 | – | – | 12.1 | 290000 M⁻¹ | 260000 M⁻¹ | 48 | Time constant (Nucleic Acid [35]): 2 ms and 6 ms
5 | CNC(=O)c1cccc2c(Nc3ccc(NS(C)(=O)=O)cc3OC)c3ccccc3nc12 | 7 ms | 438 | – | 2 ms | 11.6 | 350000 M⁻¹ | 1.51e+06 M⁻¹ | 54 and 79 | Time constant (Nucleic Acid [16]): 11 ms and 29 ms; Relative amplitude (Nucleic Acid [34]): 52% [middle of 4 runs]

More lines, main results first:

Row | Time constant (Nucleic Acid [1]) | λmax (nm) (Nucleic Acid [4]) | Time constant (Nucleic Acid [6]) | Time constant (Nucleic Acid [8]) | ε (×10^-3) (Nucleic Acid [9]) | k0 (Nucleic Acid [11]) | k0 (Nucleic Acid [12]) | Activity (Nucleic Acid [3]; Bos taurus) | Structure (SMILES) | also measured
6 | 25 ms | 440 | 93 ms | 5 ms | 12.3 | 2.82e+07 M⁻¹ | 6.61e+07 M⁻¹ | – | COc1cc(NS(C)(=O)=O)ccc1Nc1c2ccccc2nc2c(C(=O)NCC(=O)NCCNCCO)cccc12 | Activity (Nucleic Acid [2]): 66 and 65; Activity (Nucleic Acid [3]): 66; Activity (Nucleic Acid [5]): 74; Relative amplitude (Nucleic Acid [7]): 33% (2×) and 48% and 37%; Activity (Nucleic Acid [10]): 100
7 | 40 ms | 425 | 110 ms | 8 ms | 10.4 | 2.51e+06 M⁻¹ | 3.71e+07 M⁻¹ | 77 and 88 | COc1cc(NS(C)(=O)=O)ccc1Nc1c2ccccc2nc2c(C(=O)NCC(O)CO)cccc12 (configuration not stated) | –
8 | 31 ms | 441 | 100 ms | 4 ms | 10.4 | 890000 M⁻¹ | 2.4e+06 M⁻¹ | 90 and 80 | COc1cc(NS(C)(=O)=O)ccc1Nc1c2ccccc2nc2c(C(=O)NCCO)cccc12 | Time constant (Nucleic Acid [16]): 81 ms and 208 ms
9 | 32 ms | 439 | 95 ms | 4 ms | 10.9 | 950000 M⁻¹ | 8.12e+06 M⁻¹ | 85 and 72 | COc1cc(NS(C)(=O)=O)ccc1Nc1c2ccccc2nc2c(C(=O)NCCCO)cccc12 | Relative amplitude (Nucleic Acid [17]): 25% and 35%; Time constant (Nucleic Acid [16]): 58 ms and 157 ms
10 | 15 ms | 441 | 66 ms | 3 ms | 11.6 | 2.34e+06 M⁻¹ | 3.98e+06 M⁻¹ | 79 and 92 | COc1cc(NS(C)(=O)=O)ccc1Nc1c2ccccc2nc2c(C(=O)NCCCN(C)C)cccc12 | Relative amplitude (Nucleic Acid [34]): 31% and 39% and 55%
11 | 18 ms | 441 | 66 ms | 3 ms | 11.6 | 2.19e+07 M⁻¹ | 4.9e+07 M⁻¹ | 69 | COc1cc(NS(C)(=O)=O)ccc1Nc1c2ccccc2nc2c(C(=O)NCCNCCO)cccc12 | Activity (Nucleic Acid [2]): 68; Activity (Nucleic Acid [5]): 69 and 60; Activity (Nucleic Acid [10]): 100
